Autophagy HCS: autophagy modulators in MEF cells, primary screen, imaging, high-content, MEF GFP-LC3. MEF GFP-LC3 puncta imaging; test concentration mostly 10 µM. calls only at 10 µM (by protocol). 190,000 tested, 0.98% active;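 active = percentage of spot-positive cells more than 3 SD above its plate mean, without a fluorescence outlier flag or 80% toxicity; inconclusive = no clear call, values can overlap the other calls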;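 note: spot-positive cell cutoff set from DMSO-treated cells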
MDM2 E3 inh: MDM2-luciferase reporter signal enhancers, primary screen, MDM2 E3 ligase inhibitor project, cell-based, luminescence, 1536-well. E3 ubiquitin-protein ligase Mdm2 (Homo sapiens), Q00987. cell-based MDM2 ubiquitination luciferase reporter, 2 h; 0 = plate control, 100 = twice control, blank-subtracted. signal enhancement, % at 5 µM. 210,000 tested, 0.11% active;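 active = signal enhancement of 30% or more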;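 note: luminescence tracks abundance of the self-degrading MDM2-luciferase fusion protein; higher signal means inhibition of MDM2 E3 ligase activity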
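Assay system: mammalian cells stably expressing self-ubiquitinating, self-degrading MDM2 E3–luciferase fusion. Quantity: 2000 cells in each well. Medium: DMEM culture medium. Compound dosing: single-point 5 µM. Timing: cell settling 4 h, compound treatment 2 h, both 37 °C. Technique: luciferase luminescence. Read-out basis: percent signal gain over controls, blank-subtracted. Benchmarks: plate controls and plate blanks.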
zVAD death inh: inhibitors of zVAD-triggered necroptosis, primary screen, L929 cells; 220,000 tested, 0.38% active; L929 zVAD necroptosis rescue, ATP luminescence, 24 h; with zVAD 60 µM; viability rescue, % at 10 µM;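 active = activation, scaled between plate controls, above about 75%, limit read from the data; inactive = activation under that limit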;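 note: 0% = zVAD with DMSO and 100% = DMSO alone without zVAD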
Hck-Nef inh: inhibitors of Nef-activated human Hck kinase, primary screen, biochemical, Z-Lyte FRET, 384-well, Hck-YEEI | Tyrosine-protein kinase HCK (Homo sapiens), P08631 | Recombinant Hck-YEEI plus Nef, Z-Lyte FRET kinase assay | inhibition, % at 20 µM | 220,000 tested, 0.68% active | AID 463187, 2010;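 active = Hck-Nef kinase inhibition above about 50%, limit read from the data; inactive = inhibition below that limit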;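 note: 0% = DMSO with Hck plus Nef and 100% = Hck alone without Nef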
Target sequence (P08631 whole entry, looked up): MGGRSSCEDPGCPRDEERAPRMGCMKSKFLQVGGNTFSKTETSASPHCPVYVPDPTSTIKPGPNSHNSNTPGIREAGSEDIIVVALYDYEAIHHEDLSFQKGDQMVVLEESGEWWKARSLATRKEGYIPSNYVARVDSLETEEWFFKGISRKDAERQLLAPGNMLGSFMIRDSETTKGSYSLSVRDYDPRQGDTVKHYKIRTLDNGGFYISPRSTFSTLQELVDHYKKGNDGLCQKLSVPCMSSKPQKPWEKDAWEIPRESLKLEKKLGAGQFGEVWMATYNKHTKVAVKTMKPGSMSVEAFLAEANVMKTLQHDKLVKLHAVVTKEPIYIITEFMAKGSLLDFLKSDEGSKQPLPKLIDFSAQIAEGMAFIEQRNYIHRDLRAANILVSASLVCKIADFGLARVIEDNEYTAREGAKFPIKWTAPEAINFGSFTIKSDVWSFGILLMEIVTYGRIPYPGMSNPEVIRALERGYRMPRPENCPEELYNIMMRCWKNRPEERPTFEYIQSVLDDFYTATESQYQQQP
Dynein cargo inh: inhibitors of GR-EGFP nuclear translocation, primary screen, dynein cargo transport inhibitor project, imaging, high-content, 3617.4 mouse cells. test concentration mostly 20 µM; stimulated with dexamethasone, 1 µM; active compounds read low. z-score, hits read low. 220,000 tested, 0.47% active. AID 1381, 2008;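 active = plate z-score of nuclear minus cytoplasmic receptor signal below a set negative limit, without overly bright fluorescence or cell loss, cut at about -3.5 in these data, passing the limit was not always enough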;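 note: z-score of nuclear minus cytoplasmic ring GR-EGFP intensity difference per well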
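Also added – dexamethasone, 1.0 µM final · Buffer or medium – tet-free, stripped-serum medium · Schedule – induction 48 h, compound 1 h, agonist 30 min · Detection – formaldehyde fixation, Hoechst nuclear stain, 10x automated fluorescence imaging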
TNF death inh: inhibitors of TNF-alpha triggered necroptosis, primary screen, cell-based, Jurkat FADD-/-, single concentration; Jurkat FADD-/- TNF necroptosis rescue, ATP luminescence, 24 h; 0 = TNF only, 100 = no-TNF cells; activation (protection from cell death), % at 10 µM; 220,000 tested, 0.068% active; AID 463075, 2010;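 active = activation, meaning protection from cell death, of at least 50% relative to plate controls; inactive = activation below 50%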;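 note: necroptosis triggered by 40 ng/mL TNF-alpha added together with compound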
zVAD death conf: inhibitors of zVAD-triggered necroptosis in L929, confirmation, L929 cells, duplicate runs; AID 463117, 2010; shares compounds with zVAD death inh; activation (protection from necroptosis), % at 10 µM; L929 zVAD-induced necroptosis rescue, ATP luminescence, 24 h; 760 tested, 16% active;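 active = mean protection from necroptosis of at least 50% over duplicate tests; inactive = mean protection below 50%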;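 note: 0% = cells with zVAD alone and 100% = vehicle cells without zVAD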
Dynein inh conf: dynein cargo transport inhibitors, GR-EGFP translocation, confirmation, imaging, high-content imaging, GR-EGFP cells. shares compounds with Dynein cargo inh. 3617.4 GR-EGFP nuclear translocation imaging, dexamethasone-induced. calls only at 20 µM. 1,000 tested, 69% active. AID 463116, 2010;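 active = inhibition of receptor movement into the nucleus at or above a set limit in both runs, with normal cell brightness and cell count; inconclusive = limit reached in only one run, brightness and count normal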;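 note: dexamethasone at 1 µM final in well for 30 min; nuclear minus cytoplasmic GR-EGFP mean intensity difference in channel 2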
Hck Nef conf: retest of Hck:Nef kinase inhibitor hits, confirmation, biochemical, Z-Lyte FRET, 384-well, p-Tyr peptide counterscreen | calls only at 10 µM | shares compounds with Hck-Nef inh | Recombinant Hck-YEEI:Nef, Z-Lyte FRET kinase assay | 1,300 tested, 28% active;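 active = average inhibition of at least 50%, with Z-scores no higher than 3 in both the phospho-tyrosine peptide and fluorescence counterscreens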
Numbers without * were called inactive; i = inactive; ? = inconclusive; · = no result shown; + = active, no number. Sampled rows, rich in hits. Any-hit rate of the full collection: about 2.4%.

SMILES	Autophagy HCS	MDM2 E3 inh	zVAD death inh	Hck-Nef inh	Dynein cargo inh	TNF death inh	zVAD death conf	Dynein inh conf	others
C=CCCCCCCCCC(=O)Nc1ncccn1	·	-14	0	18	-0.03	0	·	·
CCOC(=O)Nc1ccc(S(=O)(=O)N2CCC(C)CC2)cc1	i	-8	4	3	-0.46	1	·	·
N#CC(C#N)=C1C=C2C=C(N3CCOCC3)CCC2CC1 (configuration not stated)	i	-14	0	16	-7*	2	·	+
Cc1ccc(NC(=O)CN2C(=O)S/C(=C/c3ccc(O)c([N+](=O)[O-])c3)C2=O)cc1C	i	-1	86*	64*	1.8	2	2	·	Hck Nef conf=+
CC(C)C(c1nnnn1Cc1ccc(F)cc1)N1CCC(C(N)=O)CC1 (configuration not stated)	i	-15	0	17	1.3	1	·	·
COc1ccc(O)c(/C=N/Nc2nc3ccccc3[nH]2)c1	i	-11	22	1	1.1	20	·	·
Cc1cc(NC(=O)Cn2ccsc2=N)c([N+](=O)[O-])cc1C	i	1	1	22	-0.44	2	·	·
CCC(=O)n1nc(-c2ccc(OC)cc2)nc1NCc1cccs1	i	-6	76*	19	0.044	2	0	·
Cc1c(NS(=O)(=O)c2ccc3c(c2)OCCO3)cccc1-c1nc2cccnc2s1	i	-3	1	3	-0.5	-4	·	·
CCOC(=O)C1(Cc2ccc(Cl)cc2)CCN(C(=O)c2cc(C)nc(C)n2)CC1	i	-5	0	-2	-0.61	0	·	·
Cc1ccc(N2C(=N)/C(=C3/Nc4ccccc4S3)C(c3ccccc3)C2=O)cc1 (configuration not stated)	+	-4	-1	-1	-3.6*	-4	·	+
CCOC(=O)c1cnc(-c2ccccc2)nc1C(F)(F)F	i	-27	1	20	0.2	0	·	·
O=C(Nc1ccc2c(c1)nc1n2CCOC1)c1ccco1	i	-24	1	1	0.027	-1	·	·
CC(C)c1noc2ncc(C(=O)c3cc(Cl)cc(Cl)c3O)cc12	i	-16	1	1	0.44	1	·	·
Cc1ccc(NC(=O)C(=Cc2ccc(C(=O)O)cc2)C(=O)Nc2ccc(C)cc2C)c(C)c1	·	-8	85*	16	-6*	-1	40	+
CC(=O)Nc1sc(/C(C#N)=C/c2ccc(Cl)c(Cl)c2)nc1-c1ccc(C)cc1	?	-16	1	-3	-5.9*	2	·	+
COc1cc(/C=N/Nc2ccccc2[N+](=O)[O-])ccc1OC(=O)c1ccccc1F	i	-20	4	21	-0.3	-1	·	·
CN(C)S(=O)(=O)c1cccc(C(=O)NCc2ccco2)c1	i	-6	0	6	0.3	-1	·	·
COc1ccc(-c2cnc(N)nc2-c2ccc(OC)cc2O)cc1	i	-17	92*	10	-0.32	1	8	·
COc1cc(/C=C/C(=O)c2ccc(C)c([N+](=O)[O-])c2)cc(OC)c1O	i	-3	13	1	-3.8*	-7	·	?
O=C1C=CC(O)(c2cc(=O)c3c(O)cc(O)cc3o2)C=C1	i	·	125*	53*	-6.7*	-15	166*	+	Hck Nef conf=i
COc1ccc(-c2nc(C)ncc2-c2csc(C)n2)c(O)c1	i	·	1	2	-1.5	1	·	·
COC(=O)C1=C(C)N(Cc2ccco2)C(=O)/C1=C\c1ccc([N+](=O)[O-])cc1	i	-1	-1	9	-3.6*	-13	·	+
CCN(CC)c1ccc(/C=N/N2CCN(Cc3cccc4ccccc34)CC2)c(O)c1	i	-19	0	1	-0.4	-1	·	·
CCOC(=O)c1c(NC(=O)N/N=C/c2ccc(O)c(OC)c2)sc(C(C)=O)c1C	·	·	78*	61*	0.8	-13	40	·	Hck Nef conf=i
SMILES	Autophagy HCS	MDM2 E3 inh	zVAD death inh	Hck-Nef inh	Dynein cargo inh	TNF death inh	zVAD death conf	Dynein inh conf	others
COc1cc2oc(-c3ccc(O)cc3)cc(=O)c2c(O)c1OC	·	-40	78*	89*	-0.86	-11	42	·	Hck Nef conf=+
O=C(Cn1nnc(-c2ccc(NC(=O)c3ccccc3F)cc2)n1)NCc1ccc(F)cc1	·	·	84*	61*	0.11	3	38	·	Hck Nef conf=i
C(=N\Nc1ncnc2nc[nH]c12)/c1cccs1	i	-12	77*	82*	-0.51	-3	40	·	Hck Nef conf=+
COc1cc2c(cc1OC)CN(CC(=O)Nc1cccc(C)c1)CC2	i	9	0	2	1.3	0	·	·
O=C1N=C2N(CCN3CCCCC3)c3ccccc3N2/C1=C\c1ccc([N+](=O)[O-])o1	i	-12	75*	38	-4*	-14	1	+
O=C(O)c1ccc(-n2cccn2)nc1	i	-17	1	38	-0.67	0	·	·
C(=N\Nc1ccccn1)/c1c[nH]c2ccccc12	·	10	92*	51*	-0.41	15	55*	·	Hck Nef conf=i
CN(CC(=O)Nc1cccc(F)c1)CC(=O)Nc1cccc(S(N)(=O)=O)c1	·	·	1	23	-0.36	7	·	·
Nc1[nH]nc2nc(N3CCOCC3)nc(-c3ccccc3)c12	i	-12	92*	67*	-0.54	0	39	·	Hck Nef conf=+
CCOc1ccc2c(c1)C(c1ccc(C)cc1)=NNC(c1ccc(OC)cc1)=N2	i	-20	0	-1	0.41	1	·	·
O=C(NCC(c1cccnc1)N1CCN(c2ccc(F)cc2)CC1)c1ccco1 (configuration not stated)	i	-3	1	11	0.22	1	·	·
CCN1CCN(Cc2ccc(NC(=O)c3ccc(C)c(NC(=O)c4ccnnc4)c3)cc2C(F)(F)F)CC1	·	15	76*	55*	-0.49	5	56*	·	Hck Nef conf=i
O=C(Nc1cccc(S(=O)(=O)N2CCCC2)c1)c1cc(-c2ccccn2)nc2ccccc12	i	-12	5	-1	1.3	-1	·	·
